Columns and labels:
JNK1 = JNK1 (Homo sapiens, UniProt P45983); experiment: in vitro JNK1 PhALC kinase assay; format: biochemical
[1] = system: p38-mediated MK2 phosphorylation; experiment: phospho-MK2 western blot in HEK293T MKK6EE cells; format: cell-based, human; settings: doxycycline, JNK inhibitors 3 μM
In short: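 HEK293T MKK6EE cells allow p38-specific activation through doxycycline-inducible expression of constitutively active MKK6EE. Phospho-MK2 was read by western blot with a fluorescent secondary antibody and infrared imaging. α-Tubulin served as load control, and anti-FLAG monitored transgene expression.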

[2] = stability in rat blood plasma; format: in vitro ADME; settings: up to 120 min
In short: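 Test compound from DMSO was added to male Wistar rat blood plasma at 1 or 10 μM final. Samples were taken at 0, 10, 20, 30, 60 and 120 min, quenched with ice-cold acetonitrile, and centrifuged. Parent compound was quantified by LC-MS/MS, and t1/2 was calculated from its decline.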

[3] = system: JNK mediated c-Jun phosphorylation; experiment: sorbitol stimulated c-Jun phosphorylation, western blot, HEK293T cells; format: cell-based, human; settings: sorbitol 15 min, inhibitor 1 µM added 2 h before
In short: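 HEK293T cells seeded at 50,000/well and grown to confluence (~24 h) in DMEM with 10% FBS, then serum-starved 16 h. Inhibitor in 50% DMSO added 2 h before 0.35 M sorbitol for 15 min; final DMSO 0.1%, with a DMSO-only control. Cells chilled on ice, pelleted, washed in cold PBS and lysed in SDS loading buffer. Lysates run on 10% Tris-glycine gels and blotted to nitrocellulose for phospho-JNK and phospho-c-Jun.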

[4] = system: JNK mediated c-Jun(Ser73) phosphorylation; experiment: quantitative western blot p-c-Jun; format: cell-based, human
In short: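 SH-SY5Y cells carry a Tet-ON-inducible MKK7–MLK3 kinase-domain chimera and were kept in DMEM F12 + 1% FBS. Cells received 2 or 3 μg/mL doxycycline together with test compound. Lysates were taken after 6 h (2 or 6 h in blots) for quantitative western blot of p-c-Jun(Ser73), with α-tubulin as load control. Normalized signal was fitted to a dose-response function for EC50. Blots are representative of two independent experiments.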

[5] = LC-MS of GSH adduct formation; format: physicochemical; settings: 10 mM GSH, electrospray mass spectrometry
In short: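 Mass analysis of glutathione adducts by LC-MS with electrospray ionisation. Linear gradient from 10% to 55% eluent B over 12 min, then 95% B, returning to 10% B by 18 min. Flow 0.4 ml/min, column at 40 °C. Source 350 °C, spray voltage 5500 V, declustering potential 80 V. Raw spectra deconvoluted to neutral molecular masses.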

JNK1 WT = JNK1 WT (Homo sapiens, UniProt P45983); experiment: SPR kinetic binding, wild-type JNK1 surface
JNK1 C116S mutant = JNK1 C116S mutant (Homo sapiens, UniProt P45983, C116S); format: binding; settings: repeat experiment, 100, 300, 1000 nM on JNK C116S surface
[6] = metabolic stability in rat primary hepatocytes; format: in vitro ADME
In short: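 Hepatocytes were isolated from male Wistar rats by collagenase perfusion. Test compound from DMSO was added to 1 or 10 μM final (0.1% DMSO) in William's E:Ham's F12 (1:1) medium. Samples were taken at 0–240 min, quenched with ice-cold acetonitrile, and parent compound was quantified by LC-MS/MS. A cell-free medium control was included. Clint came from parent loss; ClH and extraction ratio were predicted from Clint, with cut-offs of 0.3 and 0.7.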

Chain of JNK1 WT (P45983 1-384 isoform P45983-3): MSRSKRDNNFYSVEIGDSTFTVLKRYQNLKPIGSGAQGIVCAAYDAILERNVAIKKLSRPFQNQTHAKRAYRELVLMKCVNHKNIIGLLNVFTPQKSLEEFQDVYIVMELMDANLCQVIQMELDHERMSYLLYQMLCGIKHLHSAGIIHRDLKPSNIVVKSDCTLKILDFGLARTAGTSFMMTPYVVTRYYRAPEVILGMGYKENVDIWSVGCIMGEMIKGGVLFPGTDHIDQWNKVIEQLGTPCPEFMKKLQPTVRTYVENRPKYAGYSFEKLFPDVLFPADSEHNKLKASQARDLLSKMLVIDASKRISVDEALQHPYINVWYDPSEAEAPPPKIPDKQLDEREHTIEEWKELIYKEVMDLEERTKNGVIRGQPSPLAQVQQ
Chain of JNK1 C116S mutant (P45983 1-384 isoform P45983-3 C116S): as the sequence (P45983 1-384 isoform P45983-3) above, with C116S counted along it
Chain of JNK1 (P45983 1-384 isoform P45983-3): as the sequence (P45983 1-384 isoform P45983-3) above

IC50 (JNK1) [µM]	half-life / stability in plasma [2]	Western blot p-c-Jun(Ser73) EC50/IC50 ([4]; SH-SY5Y MKK7 ACT cells, 6 h DOX stimulation)	k3, new experiment calculated with the newly determined k1, k2 (JNK1 WT; 1, 3, 15 nM on JNK WT surface) [s⁻¹]	k3, parallel measurement (JNK1 WT; new experiment (for CA-IN-8: a, 15, 40, 70 nM) on JNK WT surface) [s⁻¹]	k1, parallel measurement (JNK1 C116S mutant) [M⁻¹ s⁻¹]	k2, parallel measurement (JNK1 C116S mutant) [s⁻¹]	hepatic extraction (class) ([6]; cut-off 0.3 low/intermediate, 0.7 intermediate/high)	in vivo hepatic clearance (ClH), predicted ([6]; predicted from Clint measured in rat primary hepatocyte cultures) [mL/min/kg]	Compound	effect on p38-mediated MK2 phosphorylation [1]	effect on c-Jun phosphorylation [3]	effect on c-Jun(Ser73) phosphorylation ([4]; SH-SY5Y MKK7 ACT, 2 or 6 h DOX, inhibitor 50 nM or 1 µM)	GSH adduct formation [5]
5.33 ± 0.232	–	–	–	–	–	–	–	–	CC(=O)Nc1cccc(C(=O)Nc2ccc(Nc3nccc(-c4cccnc4)n3)c(C)c2)c1 [IN-8a]	–	–	–	–
–	stable	~ 0.7 μM	0.03454	0.03181	1492000	0.1676	low	10.1	Cc1cc(NC(=O)c2cccc(NC(=O)/C=C/CN(C)C)c2)ccc1Nc1nccc(-c2cccnc2)n1 [JNK-IN-8]	do not affect	efficiently blocked JNK mediated c-Jun phosphorylation	can block c-Jun phosphorylation	irreversible covalent adduct formation with GSH

Reference: article PMC11452492 (Nature Communications, 2024)
